According to ChEMBL document CHEMBL5154717, “Identification of thiophene-benzenesulfonamide derivatives for the treatment of multidrug-resistant tuberculosis” (Eur J Med Chem, 2022):
In brackets after ≈: the same amount, converted by molar mass.

Key:
[1] = Selectivity index, Ratio of IC50 for Vero cells over MIC for Mycobacterium tuberculosis H37Rv; assay type: toxicity; details: monkey
[2] = Cytotoxicity against African green monkey Vero cells measured by MTT assay; assay type: toxicity, cell-based; details: African green monkey (Chlorocebus sabaeus)
Outline: (§1)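 Vero, HepG2 and mouse J774A.1 cells grown in RPMI 1640 with 10% FBS. MTT read-out in 96-well format.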

[3] = system: Mycobacterium tuberculosis; assay: Antimycobacterial activity against Mycobacterium tuberculosis H37Rv measured by MABA assay; assay type: functional
Outline: (§2)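 Microplate Alamar Blue assay against replicating M. tuberculosis H37Rv or clinical isolates. MIC is the lowest concentration giving ≥90% reduction in fluorescence relative to the mean of replicate bacterium-only controls.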

[4] = Metabolic stability in human hepatocytes assessed as compound remaining at 1 uM measured by LC-MS/MS analysis; assay type: ADME, cell-based, Hepatocyte; details: read-out: Stability
Outline: (§3)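 Compound at 1 µM with hepatocytes at 1 million cells/mL final; human hepatocytes are mixed donor, mouse are male. Incubated at 37 °C in CO2 at ~100 rpm. Sampled at 0, 15, 30, 60, 90 and 120 min, quenched in ice-cold ACN/MeOH with internal standard. Parent remaining measured by LC-MS/MS.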

[5] = Metabolic stability in mouse hepatocytes assessed as half-life at 1 uM measured by LC-MS/MS analysis; assay type: ADME, cell-based, Hepatocyte; outline: as §3
[6] = Metabolic stability in mouse hepatocytes assessed as compound remaining at 1 uM measured by LC-MS/MS analysis; assay type: ADME, cell-based, Hepatocyte; details: read-out: Stability; outline: as §3
[7] = Cytotoxicity against mouse J774.A1 cells measured by MTT assay; assay type: toxicity, cell-based; outline: as §1
[8] = system: Mycobacterium tuberculosis; assay: Antimycobacterial activity against Mycobacterium tuberculosis 13946 clinical isolate measured by MABA assay; assay type: functional; outline: as §2
[9] = system: Mycobacterium tuberculosis; assay: Antimycobacterial activity against Mycobacterium tuberculosis 14862 clinical isolate measured by MABA assay; assay type: functional; outline: as §2
[10] = Cytotoxicity against human HepG2 cells measured by MTT assay; assay type: toxicity, cell-based; outline: as §1
[11] = Metabolic stability in human hepatocytes assessed as half-life at 1 uM measured by LC-MS/MS analysis; assay type: ADME, cell-based, Hepatocyte; outline: as §3
[12] = target: Voltage-gated inwardly rectifying potassium channel KCNH2 (Homo sapiens, UniProt Q12809); assay: Inhibition of hERG; assay type: toxicity
Sequence of Voltage-gated inwardly rectifying potassium channel KCNH2 (Q12809 whole entry): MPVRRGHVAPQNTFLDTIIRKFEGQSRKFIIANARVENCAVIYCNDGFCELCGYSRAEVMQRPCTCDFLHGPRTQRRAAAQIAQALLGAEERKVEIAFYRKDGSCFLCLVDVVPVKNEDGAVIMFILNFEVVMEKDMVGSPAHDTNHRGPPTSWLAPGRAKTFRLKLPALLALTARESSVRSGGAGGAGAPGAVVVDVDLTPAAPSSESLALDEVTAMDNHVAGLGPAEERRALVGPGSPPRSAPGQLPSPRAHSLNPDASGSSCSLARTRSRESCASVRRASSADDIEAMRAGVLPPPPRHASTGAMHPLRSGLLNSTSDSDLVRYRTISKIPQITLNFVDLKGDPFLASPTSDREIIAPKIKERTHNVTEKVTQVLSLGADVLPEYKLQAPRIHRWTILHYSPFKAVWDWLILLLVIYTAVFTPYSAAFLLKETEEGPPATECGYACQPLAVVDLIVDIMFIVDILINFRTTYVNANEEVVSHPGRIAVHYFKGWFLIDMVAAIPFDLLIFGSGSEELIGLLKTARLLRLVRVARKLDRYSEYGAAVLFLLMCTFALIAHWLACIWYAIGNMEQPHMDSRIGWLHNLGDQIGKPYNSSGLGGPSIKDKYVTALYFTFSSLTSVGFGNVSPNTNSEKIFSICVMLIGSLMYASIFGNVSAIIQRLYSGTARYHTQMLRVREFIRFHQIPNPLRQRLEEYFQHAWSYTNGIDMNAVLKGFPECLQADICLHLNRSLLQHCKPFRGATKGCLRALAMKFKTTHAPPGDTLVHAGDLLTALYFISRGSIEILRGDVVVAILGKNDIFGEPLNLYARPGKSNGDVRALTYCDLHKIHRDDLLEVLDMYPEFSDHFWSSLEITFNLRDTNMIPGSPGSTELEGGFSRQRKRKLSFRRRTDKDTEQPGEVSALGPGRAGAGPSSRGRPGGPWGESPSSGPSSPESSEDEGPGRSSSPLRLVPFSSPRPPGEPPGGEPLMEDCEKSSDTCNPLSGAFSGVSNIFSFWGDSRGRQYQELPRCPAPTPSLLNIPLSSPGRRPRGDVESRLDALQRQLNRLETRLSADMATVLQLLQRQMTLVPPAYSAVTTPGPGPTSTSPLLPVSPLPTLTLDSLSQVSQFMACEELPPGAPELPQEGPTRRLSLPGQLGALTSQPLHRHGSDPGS
Outline: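 Electrophysiological recording of hERG current at 30, 10, 3.0, 1.0 and 0.3 µM, run in duplicate for IC50.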

J774.A1 = assay: Antimycobacterial activity against Mycobacterium tuberculosis H37Rv infected in mouse J774.A1 cells assessed as change in log10 CFU at 5 ug/ml; assay type: functional; details: dose 5 µg/ml
Outline: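 Mouse J774A.1 macrophages infected with M. tuberculosis H37Rv, test compound at final 10 or 5 µg/mL. Read-out is intracellular log10 CFU; Δlog10 CFU = untreated minus treated. Triplicates in at least three separate experiments.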

SMILES: COC(=O)NC(=O)c1ccsc1NC(=O)c1ccc(C(=O)N2CCCCC2)cc1
- selectivity ratio [1]: > 337
- IC50 [2]: > 64 µg/mL
- MIC [3]: 0.19 µg/mL (≈ 0.457 µM)

SMILES: CCOC(=O)NC(=O)c1ccsc1NC(=O)c1ccc(S(=O)(=O)N2CCCCC2)cc1
- remaining at 1 µM [4]: 49.8%
- half-life at 1 µM [5]: 50.6 min
- remaining at 1 µM [6]: 66.3%
- selectivity ratio [1]: 619
- IC50 [7]: 34.3 µg/mL (≈ 73.7 µM)
- IC50 [2]: 18.6 µg/mL (≈ 39.9 µM)
- MIC [8]: < 0.016 µg/mL
- MIC [3]: 0.03 µg/mL (≈ 0.0644 µM)
- MIC [9]: < 0.016 µg/mL
- IC50 [10]: 38.8 µg/mL (≈ 83.3 µM)
- half-life at 1 µM [11]: 29.9 min

SMILES: CCOC(=O)NC(=O)c1ccsc1NC(=O)c1ccc(S(=O)(=O)Nc2ccc(OC)cc2)cc1
- MIC [3]: 3.64 µg/mL (≈ 7.23 µM)

SMILES: CCCOC(=O)NC(=O)c1ccsc1NC(=O)c1ccc(S(=O)(=O)N2CCCCC2)cc1
- selectivity ratio [1]: 1110
- IC50 [2]: 56.6 µg/mL (≈ 118 µM)
- MIC [3]: 0.051 µg/mL (≈ 0.106 µM)

SMILES: COC(=O)NC(=O)c1ccsc1NC(=O)c1ccc(S(=O)(=O)N2CCCC2)cc1
- selectivity ratio [1]: 395
- IC50 [2]: 39.4 µg/mL (≈ 90.2 µM)
- MIC [3]: 0.1 µg/mL (≈ 0.229 µM)

SMILES: COC(=O)NC(=O)c1ccsc1NC(=O)c1ccc(S(=O)(=O)N2CCC(=O)CC2)cc1
- MIC [3]: 3.52 µg/mL (≈ 7.56 µM)

SMILES: CC(C)OC(=O)NC(=O)c1ccsc1NC(=O)c1ccc(S(=O)(=O)N2CCOCC2)cc1
- selectivity ratio [1]: 29
- IC50 [2]: 13.1 µg/mL (≈ 27.3 µM)
- MIC [3]: 0.45 µg/mL (≈ 0.934 µM)

SMILES: COC(=O)NC(=O)c1ccsc1NC(=O)c1ccc(S(=O)(=O)N2CCC(c3ccccc3)CC2)cc1
- MIC [3]: > 32 µg/mL

SMILES: O=C(NC(=O)c1ccsc1NC(=O)c1ccc(S(=O)(=O)N2CCOCC2)cc1)OCC(F)(F)F
- MIC [3]: 30.4 µg/mL (≈ 58.4 µM)

SMILES: COC(=O)NC(=O)c1ccsc1NC(=O)c1ccc(S(=O)(=O)N2CCC2)cc1
- selectivity ratio [1]: 134
- IC50 [2]: 17.5 µg/mL (≈ 41.3 µM)
- MIC [3]: 0.13 µg/mL (≈ 0.307 µM)

SMILES: CCN(C)S(=O)(=O)c1ccc(C(=O)Nc2sccc2C(=O)NC(=O)OC)cc1
- selectivity ratio [1]: 21
- IC50 [2]: 10.4 µg/mL (≈ 24.5 µM)
- MIC [3]: 0.49 µg/mL (≈ 1.15 µM)

SMILES: COC(=O)NC(=O)c1ccsc1NC(=O)c1ccc(S(=O)(=O)NC23CC4CC(CC(C4)C2)C3)cc1
- MIC [3]: 1.96 µg/mL (≈ 3.79 µM)

SMILES: CCOC(=O)NC(=O)c1ccsc1NC(=O)c1ccc(S(=O)(=O)Nc2ccc(F)cc2)cc1
- selectivity ratio [1]: 21
- IC50 [2]: 20.5 µg/mL (≈ 41.8 µM)
- MIC [3]: 0.98 µg/mL (≈ 1.99 µM)

SMILES: O=C(Nc1sccc1C(=O)Nc1ccccn1)c1ccc(S(=O)(=O)N2CCCCC2)cc1
- MIC [3]: 29.6 µg/mL (≈ 62.9 µM)

SMILES: CCOC(=O)NC(=O)c1ccsc1NC(=O)c1ccc(S(=O)(=O)N2CCC(OC)CC2)cc1
- selectivity ratio [1]: 701
- IC50 [2]: 21 µg/mL (≈ 42.4 µM)
- MIC [3]: 0.03 µg/mL (≈ 0.0605 µM)

SMILES: CCOC(=O)NC(=O)c1ccsc1NC(=O)c1ccc(S(=O)(=O)Nc2ccccc2)cc1
- selectivity ratio [1]: 21
- IC50 [2]: 14.5 µg/mL (≈ 30.6 µM)
- MIC [3]: 0.7 µg/mL (≈ 1.48 µM)

SMILES: CCOC(=O)NC(=O)c1ccsc1NC(=O)c1ccc(S(=O)(=O)Nc2ccc(C)cc2)cc1
- MIC [3]: 3.56 µg/mL (≈ 7.3 µM)

SMILES: CCOC(=O)NC(=O)c1ccsc1NC(=O)c1ccc(S(=O)(=O)Nc2ccccn2)cc1
- MIC [3]: 1.55 µg/mL (≈ 3.27 µM)

SMILES: CCOC(=O)NC(=O)c1ccsc1NC(=O)c1ccc(S(=O)(=O)Nc2ccc(Br)cc2)cc1
- MIC [3]: 2.79 µg/mL (≈ 5.05 µM)

SMILES: Cc1ccnc(NC(=O)c2ccsc2NC(=O)c2ccc(S(=O)(=O)N3CCOCC3)cc2)n1
- selectivity ratio [1]: 49
- IC50 [2]: 42.7 µg/mL (≈ 87.6 µM)
- MIC [3]: 0.87 µg/mL (≈ 1.78 µM)

SMILES: COC(=O)NC(=O)c1ccsc1NC(=O)c1ccc(S(=O)(=O)N2CCC(O)CC2)cc1
- MIC [3]: 3.67 µg/mL (≈ 7.85 µM)

SMILES: COC(=O)NC(=O)c1ccsc1NC(=O)c1ccc(S(=O)(=O)NC2CCCCC2)cc1
- selectivity ratio [1]: > 70
- IC50 [2]: > 64 µg/mL
- MIC [3]: 0.92 µg/mL (≈ 1.98 µM)

SMILES: CCOC(=O)NC(=O)c1ccsc1NC(=O)c1ccc(S(=O)(=O)Nc2cccc(F)c2)cc1
- MIC [3]: 1.14 µg/mL (≈ 2.32 µM)

SMILES: Cc1ccnc(NC(=O)c2ccsc2NC(=O)c2ccc(S(=O)(=O)N3CCCCC3)cc2)n1
- remaining at 1 µM [4]: 41.2%
- IC50 [12]: 1.7 µM
- half-life at 1 µM [5]: 7.9 min
- remaining at 1 µM [6]: 7.3%
- selectivity ratio [1]: 137
- IC50 [2]: 32.8 µg/mL (≈ 67.5 µM)
- MIC [3]: 0.24 µg/mL (≈ 0.494 µM)
- half-life at 1 µM [11]: 23.4 min

SMILES: COC(=O)NC(=O)c1ccsc1NC(=O)c1ccc(S(=O)(=O)N(C)C)cc1
- selectivity ratio [1]: 14
- IC50 [2]: 16.2 µg/mL (≈ 39.3 µM)
- MIC [3]: 1.19 µg/mL (≈ 2.89 µM)

SMILES: CCOC(=O)NC(=O)c1ccsc1NC(=O)c1ccc(S(=O)(=O)Nc2ccc(OC(F)(F)F)cc2)cc1
- MIC [3]: 26.3 µg/mL (≈ 47.2 µM)

SMILES: CCCOC(=O)NC(=O)c1ccsc1NC(=O)c1ccc(S(=O)(=O)N2CCOCC2)cc1
- MIC [3]: 2.45 µg/mL (≈ 5.09 µM)

SMILES: CCOC(=O)NC(=O)c1ccsc1NC(=O)c1ccc(S(=O)(=O)Nc2ccc([N+](=O)[O-])cc2)cc1
- MIC [3]: 3.61 µg/mL (≈ 6.96 µM)

SMILES: CCOC(=O)NC(=O)c1ccsc1NC(=O)c1ccc(S(=O)(=O)N2CCCCCC2)cc1
- selectivity ratio [1]: 143
- IC50 [2]: 3.42 µg/mL (≈ 7.13 µM)
- MIC [3]: 0.024 µg/mL (≈ 0.05 µM)

SMILES: COC(=O)NC(=O)c1ccsc1NC(=O)c1ccc(S(=O)(=O)N2CCCCCC2)cc1
- selectivity ratio [1]: 42
- IC50 [2]: 9.13 µg/mL (≈ 19.6 µM)
- MIC [3]: 0.22 µg/mL (≈ 0.473 µM)

SMILES: COC(=O)NC(=O)c1ccsc1NC(=O)c1ccc(S(=O)(=O)N2CCC(C)CC2)cc1
- selectivity ratio [1]: 40
- IC50 [2]: 9.13 µg/mL (≈ 19.6 µM)
- MIC [3]: 0.23 µg/mL (≈ 0.494 µM)

SMILES: COC(=O)NC(=O)c1ccsc1NC(=O)c1ccc(S(=O)(=O)N2CCC(OC)CC2)cc1
- IC50 [12]: 8.9 µM
- selectivity ratio [1]: 601
- IC50 [7]: 54.9 µg/mL (≈ 114 µM)
- IC50 [2]: 18 µg/mL (≈ 37.4 µM)
- MIC [8]: 0.25 µg/mL (≈ 0.519 µM)
- MIC [3]: 0.03 µg/mL (≈ 0.0623 µM)
- MIC [9]: 0.44 µg/mL (≈ 0.914 µM)
- IC50 [10]: 46.1 µg/mL (≈ 95.7 µM)

SMILES: CCCCNS(=O)(=O)c1ccc(C(=O)Nc2sccc2C(=O)NC(=O)OC)cc1
- selectivity ratio [1]: 105
- IC50 [2]: 29.5 µg/mL (≈ 67.1 µM)
- MIC [3]: 0.28 µg/mL (≈ 0.637 µM)

SMILES: CCOC(=O)NC(=O)c1ccsc1NC(=O)c1ccc(S(=O)(=O)Nc2nccs2)cc1
- MIC [3]: 7.64 µg/mL (≈ 15.9 µM)

SMILES: CCOC(=O)NC(=O)c1ccsc1NC(=O)c1ccc(S(=O)(=O)N2CCC2)cc1
- selectivity ratio [1]: > 1310
- IC50 [2]: > 64 µg/mL
- MIC [8]: 0.06 µg/mL (≈ 0.137 µM)
- MIC [3]: 0.049 µg/mL (≈ 0.112 µM)
- MIC [9]: 0.062 µg/mL (≈ 0.142 µM)

SMILES: O=C(NC(=O)c1ccsc1NC(=O)c1ccc(S(=O)(=O)N2CCCCC2)cc1)OCC(F)(F)F
- MIC [3]: 29.7 µg/mL (≈ 57.2 µM)

SMILES: C[C@H]1COc2c(N3CCN(C)CC3)c(F)cc3c(=O)c(C(=O)O)cn1c23.C[C@H]1COc2c(N3CCN(C)CC3)c(F)cc3c(=O)c(C(=O)O)cn1c23.O [LEVOFLOXACIN]
- MIC [8]: 1.94 µg/mL
- MIC [3]: 0.33 µg/mL
- MIC [9]: 1.87 µg/mL

SMILES: CO[C@H]1/C=C/O[C@@]2(C)Oc3c(C)c(O)c4c(O)c(c(/C=N/N5CCN(C)CC5)c(O)c4c3C2=O)NC(=O)/C(C)=C\C=C\[C@H](C)[C@H](O)[C@@H](C)[C@@H](O)[C@@H](C)[C@H](OC(C)=O)[C@@H]1C [RIFAMPIN]
- Activity (J774.A1): 1.03 deltalog10CFU
- MIC [8]: > 10 µg/mL
- MIC [3]: 0.015 µg/mL (≈ 0.0182 µM)
- MIC [9]: 9.24 µg/mL (≈ 11.2 µM)

SMILES: CN[C@@H]1[C@H](O[C@H]2[C@H](O[C@H]3[C@H](O)[C@@H](O)[C@H](N=C(N)N)[C@@H](O)[C@@H]3N=C(N)N)O[C@@H](C)[C@]2(O)C=O)O[C@@H](CO)[C@H](O)[C@H]1O [STREPTOMYCIN]
- MIC [8]: > 2 µg/mL
- MIC [3]: 0.49 µg/mL (≈ 0.843 µM)
- MIC [9]: > 2 µg/mL
